Measurements as given in PubChem BioAssay.
Results filed as inconclusive are left out.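 How the source made its calls, unless noted: active means cell viability at or below a set limit in both duplicate runs, the limit being the all-compound median minus 4 SD (cut at about 23% in these data, passing the limit was not always enough); inconclusive means no clear call, values can overlap the other calls; inactive means the rest.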

How the values were obtained:
[1] = S. cerevisiae growth inhibition in permissive medium (OD615), pilot counter-assay for S. cerevisiae lifespan shortening project, permissive growth control (AID 705;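 active means growth inhibition above 25% in both replicates, a cutoff set 3 SD above the mean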); conditions: OD615, 24 h, at 10 µM, active compounds read high
In short: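 Material: engineered DeaD yeast; Compound: one dose 10 µM, DMSO 0.25% final; Detection: absorbance (optical density) at 615 nm; Buffer or medium: permissive raffinose/galactose medium; Timing: 24 h exposure, 30 °C.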

[2] = S. cerevisiae growth inhibition in restrictive medium, OD615, pilot screen, restrictive growth control, yeast lifespan reduction project (AID 706;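 active means growth inhibition above a set limit, 3 SD over mean compound inhibition, in both replicates, cut at about 43% in these data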;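 further: modified DeaD lifespan yeast strain shifted to restrictive glucose medium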); conditions: OD615, 48 h, at 10 µM, active compounds read high
In short: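 Buffer or medium: restrictive glucose medium (CSMM-D); test system: modified S. cerevisiae; doses: single dose of 10 µM compound final, 0.25% DMSO; schedule: 48 h compound exposure at 30 °C; detection: absorbance (optical density) measured at 615 nm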

[3] = doxorubicin toxicity protection in MRP-1 cells – H69AR cells, CellTiter-Glo, duplicate, MRP-1 activator project, pilot screen (AID 807;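 active means viability increase at or above a cutoff of the median across tested compounds plus 3 SD, cut at about 8.5% in these data, passing the limit was not always enough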;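 further: compound pretreatment 18-22 h then 72 h combined with doxorubicin; 0% = doxorubicin alone and 100% = vehicle without doxorubicin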); conditions: H69AR viability with doxorubicin, CellTiter-Glo luminescence; at 10 µM; active compounds read high
[4] = viability of HCT116 without oncogenic beta-catenin – human colon tumor cells, pilot screen (AID 823); conditions: HCT116 beta-catenin knockout viability, CellTiter-Glo, 60 h; at 10 µM; active compounds read low;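 further: 0% = wells killed by 20 µM Hyamine and 100% = untreated DMSO cell wells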
[5] = viability of PTEN-null HCT116 cells – cell-based, HCT116 clonal line, CellTiter-Glo, pilot screen (AID 824;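 active means viability at or below 27.92% in each of two runs, the all-compound median minus 4 SD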;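 further: 0% = 20 µM Hyamine control and 100% = vehicle cell control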); conditions: HCT116 PTEN-deleted viability, 60 h, at 10 µM, active compounds read low
[6] = RAM pathway blockade in budding yeast – dse1pr::URA3 reporter, 5-FOA selection, pilot screen (AID 869;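 active means inhibition over a set limit, the all-compound mean plus 3 SD, in both replicate runs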;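 further: 0% = DMSO wells with no growth and 100% = 10 µM 1-NA-PP1 with full growth; RAM network block rescues cells from 5-FOA so hits raise OD615 growth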); conditions: S. cerevisiae dse1pr::URA3 5-FOA growth, OD615, 2 d; at 10 µM; active compounds read high; strain carries analog-sensitive mutant Cbk1 kinase
[7] = RAM signaling pathway blockade in yeast – S. cerevisiae, Pdr1DBD-CYC8 efflux-inhibited sensitized strain, primary screen (AID 1298;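 active means RAM network inhibition above 8.4% in each of two replicates, 3 SD over the compound average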;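 further: 0% = DMSO untreated cells without growth and 100% = 10 µM 1-NA-PP1 full growth; higher means more yeast growth rescued from 5-FOA killing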); conditions: S. cerevisiae cbk1-as DSE1-URA3 strain, 5-FOA growth OD615, 2 d; at 50 µM; active compounds read high

CC(=O)Nc1cc(NC(C)=O)c(CC(C)C)s1
inactive: growth inhibition [1] -6.92% | growth inhibition [2] 2.99% | viability increase [3] -0.12% | viability [4] 94.9% | viability [5] 101% | inhibition [6] 0.44% | RAM network inhibition [7] 2.34%

O=C(NCc1ccc2c(c1)OCO2)C1CC(=O)N(CCc2ccccc2)C1 (configuration not stated)
inactive: growth inhibition [1] 0.26% | growth inhibition [2] 0.755% | viability increase [3] -0.29% | viability [4] 96.1% | viability [5] 95.7% | inhibition [6] 2.38% | RAM network inhibition [7] 2.32%

CC(C)C(NC(=O)C12CC3CC(CC(C3)C1)C2)C(=O)NC1=NCCS1 (configuration not stated)
inactive: growth inhibition [1] -6.21% | growth inhibition [2] 7.3% | viability increase [3] -3.97% | viability [4] 88% | viability [5] 89.2% | inhibition [6] 2.41% | RAM network inhibition [7] 4.34%

O=C(CSc1nccn1-c1cccc(Cl)c1)Nc1ccc2c(c1)OCCO2
inactive: growth inhibition [1] -11.7% | growth inhibition [2] 2.4% | viability increase [3] 6.11% | viability [4] 101% | viability [5] 93% | inhibition [6] 2.52% | RAM network inhibition [7] 3.35%

Cc1ccc(CN2C(=O)/C(=C3\SC(N4CCOCC4)=NC3=O)c3cc(Br)ccc32)cc1
inactive: growth inhibition [1] -10.5% | growth inhibition [2] -12.1% | viability increase [3] -1.85% | viability [4] 76.7% | viability [5] 79.7% | inhibition [6] 0.615% | RAM network inhibition [7] 9.54%

CCC(=O)Nc1cccc(NC(=O)c2cc3ccccc3o2)c1
inactive: growth inhibition [1] -10.9% | growth inhibition [2] -9.17% | viability increase [3] -1.82% | viability [4] 93.8% | viability [5] 90.2% | inhibition [6] 1.2% | RAM network inhibition [7] 5.21%

CC1(C)CC(=O)C(C=NC2CCCCC2)=C(O)C1
inactive: growth inhibition [1] 0.43% | growth inhibition [2] -1.72% | viability increase [3] -1.23% | viability [4] 98.7% | viability [5] 94.8% | inhibition [6] 1.33% | RAM network inhibition [7] -1.28%

O=C(Nc1cccc(F)c1)c1ccc(S(=O)(=O)N2CCOCC2)cc1
inactive: growth inhibition [1] -17% | growth inhibition [2] -7.46% | viability increase [3] -2.24% | viability [4] 98.3% | viability [5] 99.6% | inhibition [6] 1.13% | RAM network inhibition [7] -1.21%

Cn1c2ccccc2c2c(C(=O)O)cn(C3CCCC3)c(=O)c21
inactive: growth inhibition [1] 3.4% | growth inhibition [2] 1.83% | viability increase [3] -3.21% | viability [4] 91.4% | viability [5] 91.7% | inhibition [6] 1.46% | RAM network inhibition [7] 4.9%

CCCCn1c(C(C)NC(=O)CCC)nc2ccccc21 (configuration not stated)
inactive: growth inhibition [1] -1.25% | growth inhibition [2] -0.375% | viability increase [3] 1.35% | viability [4] 86.2% | viability [5] 91% | inhibition [6] 0.88% | RAM network inhibition [7] 7.23%

O=C(C1CC(c2ccc(F)cc2)=NO1)N1CCc2ccccc2C1 (configuration not stated)
inactive: growth inhibition [1] 1.34% | growth inhibition [2] -7.89% | viability increase [3] 0.59% | viability [4] 101% | viability [5] 99.5% | inhibition [6] 1.91% | RAM network inhibition [7] 7.63%

COc1ccc(C2C(C(=O)Nc3cc(C)on3)c3ccccc3C(=O)N2C)cc1OC (configuration not stated)
inactive: growth inhibition [1] -4.48% | growth inhibition [2] 2.73% | viability increase [3] 0.61% | viability [4] 102% | viability [5] 99.4% | inhibition [6] 1.24% | RAM network inhibition [7] 4.64%

O=C(C1CC(c2ccc(F)cc2)=NO1)N1CCN(Cc2ccccc2)CC1 (configuration not stated)
inactive: growth inhibition [1] -0.77% | growth inhibition [2] -2.39% | viability increase [3] -1.28% | viability [4] 96.2% | viability [5] 101% | inhibition [6] 1.8% | RAM network inhibition [7] 2.3%

COc1ccc(C2C(C(=O)NCc3ccccn3)c3cc(OC)c(OC)cc3C(=O)N2C)cc1 (configuration not stated)
inactive: growth inhibition [1] -3.48% | growth inhibition [2] 1.16% | viability increase [3] -4.5% | viability [4] 98% | viability [5] 95.9% | inhibition [6] -0.135% | RAM network inhibition [7] 5.92%

COC(=O)c1ccc(C2c3c(oc4cc(C)c(C)cc4c3=O)C(=O)N2CCCN(C)C)cc1 (configuration not stated)
inactive: growth inhibition [1] -7.92% | growth inhibition [2] -7.88% | viability increase [3] -2.2% | viability [4] 93.8% | viability [5] 87.7% | inhibition [6] 0.34% | RAM network inhibition [7] 3.78%

Cc1ccc2oc(=O)c3cnn(CC(=O)NC4CCCCC4C)c3c2c1 (configuration not stated)
inactive: growth inhibition [1] -14% | growth inhibition [2] -9.46% | viability increase [3] -2.9% | viability [4] 95.1% | viability [5] 84.1% | inhibition [6] 1.73% | RAM network inhibition [7] 0.7%

CCc1ccc(NC(=O)CN(c2ccc3c(c2)OCO3)S(=O)(=O)c2c(C)noc2C)cc1
inactive: growth inhibition [1] -16.8% | growth inhibition [2] -11.4% | viability increase [3] 0.12% | viability [4] 85.5% | viability [5] 80.5% | inhibition [6] 3.38% | RAM network inhibition [7] 9.54%

CCOc1ccccc1-c1nc(C(N)=O)c2[nH]c(=O)n(-c3ccc(F)cc3)c2n1
inactive: growth inhibition [1] -8.26% | growth inhibition [2] -0.005% | viability increase [3] -4.08% | viability [4] 90.2% | viability [5] 83.9% | inhibition [6] 0.93% | RAM network inhibition [7] -0.71%

COC(=O)c1cn(NC(=O)c2ccncc2)c(=O)c2ccccc12
inactive: growth inhibition [1] -0.73% | growth inhibition [2] -19.7% | viability increase [3] -1.43% | viability [4] 98.3% | viability [5] 94.9% | inhibition [6] 0.87% | RAM network inhibition [7] 2.53%

Cc1c(C(=O)NCc2ccc3c(c2)OCO3)sc2nc(-c3ccc(F)cc3)cn12
inactive: growth inhibition [1] -13.8% | growth inhibition [2] -14.9% | viability increase [3] 0.84% | viability [4] 108% | viability [5] 105% | inhibition [6] 2.14% | RAM network inhibition [7] 6.3%

COc1ccccc1NC(=O)CSc1nc(O)cc(=O)n1-c1ccccc1OC
inactive: growth inhibition [1] -0.915% | growth inhibition [2] -0.015% | viability increase [3] 0.76% | viability [4] 100% | viability [5] 100% | inhibition [6] 0.485% | RAM network inhibition [7] 3.1%

CCOC(=O)c1nnn(-c2nonc2N)c1COc1ccccc1
inactive: growth inhibition [1] -15.7% | growth inhibition [2] -5.9% | viability increase [3] -2.43% | viability [4] 89.5% | viability [5] 87.4% | inhibition [6] 0.05% | RAM network inhibition [7] 3.66%

C=CCNC(=O)C1CC(=O)N(c2ccc(C)cc2)C1 (configuration not stated)
inactive: growth inhibition [1] -10.6% | growth inhibition [2] -4.72% | viability increase [3] -3.08% | viability [4] 93.9% | viability [5] 86.1% | inhibition [6] 0.995% | RAM network inhibition [7] 4.77%

COc1ccccc1NC(=O)CSc1nnc(-c2ccccn2)n1Cc1ccco1
inactive: growth inhibition [1] -3.73% | growth inhibition [2] 13.1% | viability increase [3] -3.83% | viability [4] 101% | viability [5] 96.8% | inhibition [6] 1.23% | RAM network inhibition [7] 2.52%

O=C(Cn1nc(Cc2cccnc2)c2ccccc2c1=O)N1CCN(C(=O)c2ccco2)CC1
inactive: growth inhibition [1] 4.07% | growth inhibition [2] 0.805% | viability increase [3] -0.74% | viability [4] 104% | viability [5] 104% | inhibition [6] 0.64% | RAM network inhibition [7] 2.7%

O=S(=O)(Nc1nnc(-c2ccccc2)s1)c1ccc(Cl)cc1
inactive: growth inhibition [1] 4.67% | growth inhibition [2] 14.4% | viability increase [3] -0.34% | viability [4] 104% | viability [5] 105% | inhibition [6] 3.29% | RAM network inhibition [7] 1.95%

Cc1ccc(-c2nc(C3CCCN(S(=O)(=O)c4ccc(C)cc4)C3)no2)cc1 (configuration not stated)
inactive: growth inhibition [1] -10.8% | growth inhibition [2] 9.18% | viability increase [3] 5.21% | viability [4] 85.2% | viability [5] 84.3% | inhibition [6] 1.08% | RAM network inhibition [7] -1.57%

Cc1cccc(-n2c(Cc3cc(=O)[nH]c(=O)[nH]3)nnc2SCC(=O)NCC2CCCO2)c1 (configuration not stated)
inactive: growth inhibition [1] -2.17% | growth inhibition [2] -13.5% | viability increase [3] -2.52% | viability [4] 93.5% | viability [5] 92.3% | inhibition [6] 0.535% | RAM network inhibition [7] -1.56%

COC(=O)c1sc2nc3c(cc2c1N)COC(C)(C)C3
inactive: growth inhibition [1] -6.75% | growth inhibition [2] -7.37% | viability increase [3] -1.54% | viability [4] 101% | viability [5] 94.1% | inhibition [6] 1.19% | RAM network inhibition [7] 3.17%

CN(C)S(=O)(=O)c1ccc(C(=O)Nc2ccccn2)cc1
inactive: growth inhibition [1] -10.3% | growth inhibition [2] -19.3% | viability increase [3] -0.7% | viability [4] 96.6% | viability [5] 89.2% | inhibition [6] 1.31% | RAM network inhibition [7] -1.36%

CC(=O)Nc1ccc(S(=O)(=O)NCCSCc2ccco2)cc1
inactive: growth inhibition [1] -4.83% | growth inhibition [2] 16.6% | viability increase [3] -4.43% | viability [4] 82.2% | viability [5] 86% | inhibition [6] 2.15% | RAM network inhibition [7] 2.29%

COc1ccc(-n2nnc3c(=O)n(CC(=O)N4CCCc5ccccc54)cnc32)cc1
inactive: growth inhibition [1] -1.22% | growth inhibition [2] -1.47% | viability increase [3] -0.27% | viability [4] 95.2% | viability [5] 91.2% | inhibition [6] 2.3% | RAM network inhibition [7] 1.61%

CC(=O)NC(C)(C)C1CC=C(C)/C(=N\O)C1 (configuration not stated)
inactive: growth inhibition [1] -3.7% | growth inhibition [2] -1.12% | viability increase [3] -0.02% | viability [4] 104% | viability [5] 101% | inhibition [6] 1.36% | RAM network inhibition [7] -0.78%

Cc1cccc2sc(NC(=O)c3ccc(Cl)s3)nc12
inactive: growth inhibition [1] -21.9% | growth inhibition [2] -21.5% | viability increase [3] -7.7% | viability [4] 68.7% | viability [5] 56% | inhibition [6] 2.64% | RAM network inhibition [7] 5.32%

O=c1c2cnn(-c3ccccc3)c2ncn1Cc1ccccc1F
inactive: growth inhibition [1] -1.06% | growth inhibition [2] 9.05% | viability increase [3] -0.65% | viability [4] 93% | viability [5] 88.6% | inhibition [6] -0.06% | RAM network inhibition [7] 4.95%

CCCCOC(=O)Nc1ccc(N2CCOCC2)cc1
inactive: growth inhibition [1] -0.54% | growth inhibition [2] 2.39% | viability increase [3] -0.38% | viability [4] 98.2% | viability [5] 102% | inhibition [6] 1.28% | RAM network inhibition [7] 4.87%
